Reference: ChEMBL document CHEMBL1123394, “Systematic synthesis and biological evaluation of alpha- and beta-D-xylofuranosyl nucleosides of the five naturally occurring bases in nucleic acids and related analogues” (J Med Chem, 1986)
Converted amounts (≈) assume the structure as drawn.

Tests used:
[1] = Concentration required to reduce DNA synthesis in primary rabbit kidney cells using [3H-Methyl]-dThd incorporation; type: functional; settings: Oryctolagus cuniculus, read-out: ID50 (the source's name)
In short: (§1)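 Primary rabbit kidney cells with compounds in growth medium at 100, 10, or 1 μg/mL or less. Cell number and incorporation of [3H-methyl]dThd (DNA), [3H-5]Urd (RNA) or [3H2-4,5]leucine (protein) measured. ID50 taken as the dose giving 50% reduction in cell number or in DNA, RNA or protein synthesis.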

[2] = Dose required to reduce primary rabbit kidney cell growth; type: functional; settings: Oryctolagus cuniculus, read-out: ID50 (the source's name); in short: as §1
[3] = Concentration required to reduce RNA synthesis in primary rabbit kidney cells using [3H-5]-Urd incorporation; type: functional; settings: Oryctolagus cuniculus, read-out: ID50 (the source's name); in short: as §1
[4] = Concentration required to reduce protein synthesis in primary rabbit kidney cells usingi [3H2-4,5]leucine incorporation; type: functional; settings: Oryctolagus cuniculus, read-out: ID50 (the source's name); in short: as §1
Vero [5] = assay: Antiviral activity was measured against forest virus in african green monkey kidney (Vero B) cells.; type: functional; settings: Chlorocebus sabaeus
In short: (§2)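 Inhibition of virus-induced cytopathogenicity scored in cell culture monolayers. Test compounds dissolved in growth medium at 100, 10, or 1 μg/mL or less.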

WI-38 [6] = assay: Concentration required for microscopically detectable alteration of the normal cell morphology in Wi-38 cells.; type: functional; settings: Homo sapiens
In short: (§3)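 Host-cell morphology inspected microscopically for detectable alteration, with compounds in growth medium at up to 200 or 400 μg/mL.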

Vero [7] = assay: Concentration required for microscopically detectable alteration of the normal cell morphology in Vero B cells.; type: functional; settings: Chlorocebus sabaeus; in short: as §3
WI-38 [8] = assay: Antiviral activity was measured against Rhino virus-1A in human diploid (WI-38) cells.; type: functional; in short: as §2
Vero [9] = assay: Antiviral activity was measured against Sindbis virus in african green monkey kidney (Vero B) cells.; type: functional; settings: Chlorocebus sabaeus; in short: as §2
Vero [10] = assay: Antiviral activity was measured against Reo virus-1 in african green monkey kidney (Vero B) cells.; type: functional; settings: Chlorocebus sabaeus; in short: as §2
WI-38 [11] = assay: Antiviral activity was measured against Rhino virus-9 in human diploid (WI-38) cells.; type: functional; in short: as §2
Vero [12] = assay: Antiviral activity was measured against Coxsackie virus B4 in african green monkey kidney (Vero B) cells.; type: functional; settings: Chlorocebus sabaeus; in short: as §2
HeLa [13] = assay: Antiviral activity was measured against Coxsackie virus B4 in HeLa cells.; type: functional; settings: Homo sapiens
In short: (§4)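 Inhibition of virus-induced cytopathogenicity in cell culture. Compounds were dissolved in growth medium at 100, 10 or 1 μg/mL or less.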

[14] = Antiviral activity was measured against Herpes simplex virus (HSV-2 G) in rabbit kidney cells.; type: functional; settings: Oryctolagus cuniculus; in short: as §2
[15] = Concentration required for microscopically detectable alteration of the normal cell morphology in PRK cells.; type: functional; settings: Oryctolagus cuniculus; in short: as §3
HeLa [16] = assay: Concentration required for microscopically detectable alteration of the normal cell morphology in HeLa cells.; type: functional; settings: Homo sapiens; in short: as §3
Vero [17] = assay: Antiviral activity was measured against Parainfluenza virus-3 in african green monkey kidney (Vero B) cells.; type: functional; settings: Chlorocebus sabaeus; in short: as §2
[18] = Antiviral activity was measured against Herpes simplex virus (HSV-1 KOS) in rabbit kidney cells.; type: functional; settings: Oryctolagus cuniculus; in short: as §4
Mus musculus [19] = assay: Efficacy expressed as number of surviving mice infected with herpetic encephalitis at dose of 150 mg/kg; T is Toxic; type: functional, organism-based; design: dose 150 mg/kg
[20] = dose required to reduce primary rabbit kidney cell growth; type: functional; settings: Oryctolagus cuniculus, read-out: ID50 (the source's name); in short: as §1
[21] = Antiviral activity was measured against Vaccinia virus in rabbit kidney cells.; type: functional; settings: Oryctolagus cuniculus; in short: as §4
[22] = Number of living cells on the proliferation of mouse myeloma cells SP2 was measured at concentration 100 ug/mL at 48 hr.; type: functional
In short: (§5)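 Mouse myeloma SP2 cells seeded at 123 × 10^3 cells and exposed to compound at 1, 10 or 100 μg/mL in growth medium. Living cells counted at 0, 48 and 96 h alongside untreated controls.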

[23] = Number of living cells on the proliferation of mouse myeloma cells SP2 was measured at concentration 100 ug/mL at 96 h.; type: functional; in short: as §5
[24] = Antiviral activity was measured against Vesicular stomatitis virus in rabbit kidney cells.; type: functional; settings: Oryctolagus cuniculus; in short: as §4
Mus musculus [25] = assay: Efficacy expressed as number of surviving mice infected with herpetic encephalitis at dose of 0 mg/kg; type: functional
Mus musculus [26] = species: Mus musculus; assay: Efficacy expressed as number of surviving mice infected with herpetic encephalitis at dose of 75 mg.kg; type: functional
In short: (§6)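 Young mice (10 g) were inoculated intracerebrally with 0.03 mL of herpes simplex virus suspension containing ca. 4 CCID50. Compound was given at 75 or 150 mg/kg per day as two daily intraperitoneal injections for 4 days. Read-out was the number of surviving mice.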

[27] = Number of living cells on the proliferation of mouse myeloma cells SP2 was measured at concentration 100 ug/mL at 0h.; type: functional; in short: as §5
Mus musculus [28] = assay: Toxicity of compound against mice was determined at a concentration of 100 mg/kg; type: organism-based; design: dose 100 mg/kg; settings: in vivo
In short: (§7)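 Swiss mice (20-24 g) received a single intraperitoneal dose of 100-2,000 mg/kg. Compound was suspended in distilled water containing 0.2 g Tween 80 and 0.2 g (carboxymethyl)cellulose per 100 mL. Mice were followed for 14 days for acute toxicity.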

Mus musculus [29] = assay: Toxicity of compound against mice was determined at a concentration of 2000 mg/kg; type: organism-based; design: dose 2000 mg/kg; settings: in vivo; in short: as §7
Mus musculus [30] = assay: Toxicity of compound against mice was determined at a concentration of 750 mg/kg; type: organism-based; design: dose 750 mg/kg; settings: in vivo; in short: as §7
Mus musculus [31] = assay: Toxicity of compound against mice was determined at a concentration of 250 mg/kg; type: organism-based; design: dose 250 mg/kg; settings: in vivo; in short: as §7
Mus musculus [32] = assay: Toxicity of compound against mice was determined at a concentration of 1200 mg/kg; type: organism-based; design: dose 1200 mg/kg; settings: in vivo; in short: as §7
Mus musculus [33] = assay: Efficacy expressed as number of surviving mice infected with herpetic encephalitis at dose of 150 mg/kg; type: functional; in short: as §6

Compound	IC50 [1]	IC50 [3]	MCC (Vero [5])	MCC (WI-38 [6])	MCC (Vero [7])	MCC (WI-38 [8])	MCC (Vero [9])	MCC (Vero [10])	MCC (WI-38 [11])	MCC (Vero [12])	MCC (HeLa [13])	MCC [14]	MCC [15]	MCC (HeLa [16])	MCC (Vero [17])	MCC [18]	Efficacy (Mus musculus [25])	further results
Nc1ccn([C@@H]2O[C@H](CO)[C@@H](O)[C@@H]2O)c(=O)n1 [CYTARABINE]	0.05 µg/mL (≈ 0.206 µM)	0.03 µg/mL (≈ 0.123 µM)																IC50 [2]: 0.04 µg/mL (≈ 0.164 µM); IC50 [4]: > 200 µg/mL
Nc1ncnc2c1ncn2C1O[C@H](CO)[C@H](O)[C@H]1O (some centres not stated)			> 400 µg/mL	> 400 µg/mL	> 400 µg/mL	> 400 µg/mL	> 400 µg/mL	> 400 µg/mL	> 40 µg/mL	> 400 µg/mL	> 400 µg/mL	> 400 µg/mL	> 400 µg/mL	> 400 µg/mL	> 400 µg/mL	> 400 µg/mL		
Nc1nc(O)c2ncn([C@@H]3O[C@H](CO)[C@H](O)[C@H]3O)c2n1	71 µg/mL (≈ 251 µM)	61 µg/mL (≈ 215 µM)	> 400 µg/mL	> 400 µg/mL	> 400 µg/mL	> 400 µg/mL	> 400 µg/mL	> 400 µg/mL	> 400 µg/mL	> 400 µg/mL	> 200 µg/mL	70 µg/mL	> 200 µg/mL	400 µg/mL	> 400 µg/mL	70 µg/mL	0 mg/kg	Efficacy (Mus musculus [19]): Toxic; IC50 [20]: 62 µg/mL (≈ 219 µM); MCC [21]: 10 µg/mL; No. of living cells [22]: 0.024; No. of living cells [23]: 0; IC50 [4]: 148 µg/mL (≈ 523 µM); MCC [24]: > 200 µg/mL; Efficacy (Mus musculus [26]): 3 mg/kg; No. of living cells [27]: 0.123
Nc1nc(S)c2ncn(C3O[C@H](CO)[C@H](O)[C@H]3O)c2n1 (some centres not stated)			> 200 µg/mL	≥ 400 µg/mL	≥ 200 µg/mL	> 200 µg/mL	> 200 µg/mL	> 200 µg/mL	> 200 µg/mL	> 200 µg/mL	> 200 µg/mL	> 400 µg/mL	> 400 µg/mL	≥ 200 µg/mL	> 200 µg/mL	> 400 µg/mL		
Nc1nc2c(ncn2COCCO)c(=O)[nH]1 [ACYCLOVIR]																	0 mg/kg	No. of dead mice (Mus musculus [28]): 0; No. of dead mice (Mus musculus [29]): 7; No. of dead mice (Mus musculus [30]): 1; No. of dead mice (Mus musculus [31]): 0; No. of dead mice (Mus musculus [32]): 7
Nc1ccn([C@@H]2O[C@H](CO)[C@H](O)[C@H]2O)c(=O)n1	84 µg/mL (≈ 345 µM)	60 µg/mL (≈ 247 µM)	> 200 µg/mL	400 µg/mL	> 200 µg/mL	> 400 µg/mL	> 40 µg/mL	> 100 µg/mL	> 400 µg/mL	> 100 µg/mL	> 100 µg/mL	20 µg/mL	> 200 µg/mL	200 µg/mL	> 100 µg/mL	20 µg/mL	0 mg/kg	No. of dead mice (Mus musculus [28]): 0; No. of dead mice (Mus musculus [29]): 1; No. of dead mice (Mus musculus [30]): 0; MCC [21]: 20 µg/mL; No. of living cells [22]: 0.056; IC50 [2]: 72 µg/mL (≈ 296 µM); No. of living cells [23]: 0; No. of dead mice (Mus musculus [31]): 0; Efficacy (Mus musculus [33]): 2 mg/kg; No. of dead mice (Mus musculus [32]): 0; MCC [24]: > 100 µg/mL; Efficacy (Mus musculus [26]): 1 mg/kg
Cc1cn([C@@H]2O[C@H](CO)[C@@H](O)[C@H]2O)c(=O)[nH]c1=O			> 400 µg/mL	> 400 µg/mL	> 400 µg/mL	> 400 µg/mL	> 400 µg/mL	> 400 µg/mL	> 400 µg/mL	> 400 µg/mL	> 400 µg/mL	> 400 µg/mL	> 400 µg/mL	> 400 µg/mL	> 400 µg/mL	> 400 µg/mL		
